Here are results for 7 compounds from PubChem BioAssay.

Active and inactive are the calls of the source.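 Rule for the calls, unless noted: active = fluorescence slope higher than the sample average by over 3 SD (cut at about -0.22 in these data, passing the limit was not always enough); inactive = the rest.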

Test [1] in a line: inhibitors of TNFa-induced NFkB p65 translocation, primary screen, imaging, HUVEC, MLSMR starter and 10KST1 sets (AID 438;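 active = inhibition above 20% together with a positive visual image hit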;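 note: compound added about 3h40 before a 20 min TNFalpha stimulation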;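 for inhibition: signal is the nuclear over cytoplasmic p65 intensity ratio per well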). The note with it: HUVEC TNFa-induced p65 nuclear translocation; cell count: measured here: nuclei count (cytotoxicity indicator), at 2.08 µM; inhibition: at 2 µM, stronger effect = higher value, 0% TNFa-plus-vehicle, 100% no-TNFa wells.
Test [2] is described as follows: inhibitors of E-selectin induction by TNFa, primary screen, imaging, HUVEC, immunofluorescence, MLSMR starter and 10KST1 sets (AID 487;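 active = visually confirmed hit in the image check and inhibition above 20%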;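 for inhibition: signal is fraction of cell area covered by stained E-selectin grains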;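 for nuclei count: 100% = median nuclei count of all wells on the same plate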). To be noted: HUVEC TNFalpha-induced E-selectin immunofluorescence imaging, at 2 µM; inhibition: stronger effect = higher value; nuclei count: measured here: cell number, toxicity.
Test [3] in a line: DUSP6 inhibitors restoring Erk phosphorylation by chemical complementation, primary imaging in DUSP6-transfected HeLa (AID 609;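 active = compounds giving at least 50% inhibition in the cell-based MKP-3 phosphatase rescue imaging test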;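 for inhibition: phospho-Erk level distribution per well compared with pooled transfected vehicle control wells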). The note with it: HeLa MKP-3 transfected, phospho-Erk imaging KS statistic, at 10 µM, cells stimulated with TPA for 15 min.
The target of test [4] is Dual specificity protein phosphatase 6 (Homo sapiens) (UniProt Q16828). Described as above. To be noted: HeLa MKP-3 transfected, phospho-Erk imaging KS statistic; at 10 µM; stronger effect = higher value; cells stimulated with TPA for 15 min.
Test [5] deals with Voltage-gated potassium channel subunit beta-2 (Rattus norvegicus) (UniProt P62483). Description: KvBeta enzyme negative modulators, primary screen, biochemical, NADPH fluorescence (AID 622).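 Note: slope of raw intensity against log time taken from 70 to 1610 s.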 The note with it: recombinant KvBeta, 4-cyanobenzaldehyde reduction, at 10 µM, stronger effect = higher value.
Test [6] has the same target. Description: KvBeta positive modulators, primary screen, biochemical, NADPH fluorescence (AID 623;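 active = NADPH fluorescence slope more negative than the mean of all samples by about 3 SD, 99.7% confidence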;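 note: fluorescence intensity change per second fitted from 20 to 320 s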). The note with it: Recombinant KvBeta, NADPH fluorescence decrease slope, 10 min; at 10 µM; stronger effect = lower value.
Test [7] addresses Muscarinic acetylcholine receptor M4 (Homo sapiens) (UniProt P08173). Briefly: compounds altering M4/GIRK thallium flux, either direction, primary screen, M4 allosteric agonist project, cell-based, HEK293 M4/GIRK, BTC-AM (AID 625;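 active = fluorescence slope after compound addition differing from the mean of all tested samples at 99.7% confidence, mostly higher but some lower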;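 note: thallium influx through GIRK channels coupled to M4 in HEK293 cells with BTC-AM dye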). The note with it: at 10 µM, actives lie on both sides. The gist of the method: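 assay system = HEK293 cells with M4 receptor and GIRK channels | medium = pH 7.3 thallium assay buffer | doses = 10 µM final, single point | timing = cells overnight at 37 °C, BTC-AM loading 1 h, reads 2 min total | signal = BTC-AM fluorescence, 1 Hz kinetic reads | read-out = post-addition slope, 15–24 s, of baseline-normalized fluorescence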

The nature of test [8]: inhibitors of larval lipid processing in zebrafish, primary screen, whole organism, PED6 fluorescence, gall bladder and intestine (AID 686;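 active = a full or partial loss of lipid-probe fluorescence in the fish gall bladder, intestine or both, judged by eye; inactive = no fluorescence loss, or compound toxic to the fish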;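 note: larvae 5 to 7 days old with five fish per well; signal comes from phospholipase A2 cleavage of quenched PED6 carried via bile; overnight exposure to compound and PED6 before scoring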). The note with it: Zebrafish larvae PED6 lipid processing, fluorescence scoring; screened at 20 µM (by protocol). The essentials: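 Also added: quenched phospholipase substrate PED6, 100 nM final, ingested by larvae; System: zebrafish larvae, 5-7 d; Quantity: 5 larvae per well; Compound: 20 µM single dose; Schedule: overnight compound and PED6 incubation; Read-out: visual per-well fluorescence inhibition score; Measured by: By-eye fluorescence microscopy; Medium: E3.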

A short description of test [9]: inhibitors of Chlamydomonas gravitaxis, primary screen, whole organism, Chlamydomonas reinhardtii, WT vs cilia-less mutant, absorbance, 96-well (AID 463189;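 active = inhibition at or above 50% relative to wild type and mutant plate controls; inactive = inhibition below 50%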;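 note: 0% = wild type cc124 cells in DMSO and 100% = ciliumless bld1 mutant cells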). To be noted: OD600 absorbance, 2 days, at 10 µM, stronger effect = higher value.
Setting [10] is: measured here: cell density z-score.
Setting [11] is: measured here: nuclear c-Myc green intensity z-score.
The mark [12] stands for this setting: measured here: nuclear pErk red intensity z-score, stronger effect = higher value.

Sequence of Muscarinic acetylcholine receptor M4 (Homo sapiens) (P08173 whole entry, looked up): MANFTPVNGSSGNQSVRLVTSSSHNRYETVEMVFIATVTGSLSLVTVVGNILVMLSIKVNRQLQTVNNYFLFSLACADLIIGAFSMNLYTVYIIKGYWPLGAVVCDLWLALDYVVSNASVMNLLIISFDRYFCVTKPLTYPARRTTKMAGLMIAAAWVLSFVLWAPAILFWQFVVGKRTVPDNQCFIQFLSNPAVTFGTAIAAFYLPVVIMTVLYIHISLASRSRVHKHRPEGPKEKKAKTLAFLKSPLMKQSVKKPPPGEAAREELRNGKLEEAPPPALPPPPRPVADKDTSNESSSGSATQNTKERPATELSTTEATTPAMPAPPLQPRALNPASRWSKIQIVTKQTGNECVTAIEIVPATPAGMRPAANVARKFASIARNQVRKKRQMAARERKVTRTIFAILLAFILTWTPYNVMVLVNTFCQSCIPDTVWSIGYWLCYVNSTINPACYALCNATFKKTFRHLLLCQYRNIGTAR
Sequence of Voltage-gated potassium channel subunit beta-2 (Rattus norvegicus) (P62483 whole entry, looked up): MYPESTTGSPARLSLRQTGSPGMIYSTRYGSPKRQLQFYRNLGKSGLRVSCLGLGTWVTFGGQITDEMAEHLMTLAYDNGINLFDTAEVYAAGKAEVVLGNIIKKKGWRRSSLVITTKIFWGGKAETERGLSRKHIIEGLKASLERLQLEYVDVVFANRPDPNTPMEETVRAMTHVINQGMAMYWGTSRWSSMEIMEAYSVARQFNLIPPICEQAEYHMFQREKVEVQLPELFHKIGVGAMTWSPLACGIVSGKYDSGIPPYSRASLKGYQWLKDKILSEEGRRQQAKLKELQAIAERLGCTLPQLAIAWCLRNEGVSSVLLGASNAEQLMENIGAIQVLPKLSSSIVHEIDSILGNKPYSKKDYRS
Sequence of Dual specificity protein phosphatase 6 (Homo sapiens) (Q16828 whole entry, looked up): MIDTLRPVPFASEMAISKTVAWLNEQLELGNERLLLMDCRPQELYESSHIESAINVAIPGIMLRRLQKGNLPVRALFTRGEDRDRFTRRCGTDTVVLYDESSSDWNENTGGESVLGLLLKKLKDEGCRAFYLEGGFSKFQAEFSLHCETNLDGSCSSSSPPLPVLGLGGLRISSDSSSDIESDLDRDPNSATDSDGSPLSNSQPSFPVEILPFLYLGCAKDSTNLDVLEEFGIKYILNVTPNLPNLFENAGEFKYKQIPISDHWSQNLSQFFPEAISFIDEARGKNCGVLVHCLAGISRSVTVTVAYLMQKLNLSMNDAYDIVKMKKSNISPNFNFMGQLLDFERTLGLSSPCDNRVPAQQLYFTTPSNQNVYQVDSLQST

The inhibition is the drop in the measured response relative to a control, in per cent. `Cc1ccccc1COc1ccc(/C(O)=C2/C(=O)C(=O)N(CCCn3ccnc3)C2c2ccco2)cc1` (stereo unspecified): in test [1], the cell count was 642. Also, the inhibition in test [1] was -2.1% (inactive); in test [2], -23.1% (inactive); in test [4], 9.37% (inactive); in test [9], 13.6% (inactive). This compound also came in with a nuclei count in [2] of 171%. The z-score in [3] (setting [10]) is -1.5; in test [3] (setting [11]), -0.323; in test [3] (setting [12]) it was 2.13. Besides, the values for the fluorescence slope in test [5] and in test [7] were -0.48 (inactive) and 0.00521 (inactive), respectively. In addition, in test [6], the NADPH fluorescence slope is -0.00012 (inactive). Besides, the compound was classed as inactive in test [8].

With `CCCSc1nnc(NC(=O)Nc2ccccc2)s1`, in test [1], the cell count was determined as 655. Besides, the inhibition is -20.6% (inactive) in [1], -53.8% (inactive) in test [2], 5.35% (inactive) in test [4] and -6.45% (inactive) in test [9]. In test [2], this compound came in with a nuclei count of 184%. In addition, the results for the z-score in [3] (setting [10]), in [3] (setting [11]) and in test [3] (setting [12]) were 0.599, -1.15 and -0.322, respectively. Moreover, the fluorescence slope is -0.484 (inactive) in test [5] and 0.00763 (inactive) in test [7]. In [6], the NADPH fluorescence slope is -5.4e-05 (inactive). Also, the result in [8] was inactive.

For `CCCc1nc2n[nH]c(N)c2c2c1CCCC2`, the cell count in test [1] is 478. The inhibition is -12.3% (inactive) in test [1], -64.3% (inactive) in test [2], -2.09% (inactive) in [4] and -1.38% (inactive) in [9]. In test [2], this compound registered a nuclei count of 118%. Further, the values for the z-score in [3] (setting [10]), in test [3] (setting [11]) and in [3] (setting [12]) were -0.479, -0.89 and -1.19, respectively. Also, the fluorescence slope in test [5] is -0.48 (inactive); in test [7], 0.00548 (inactive). Moreover, in test [6], the NADPH fluorescence slope was -0.000102 (inactive). The compound was classed as inactive in [8].

Consider `CN1CCc2c(n(CC(O)CN3C(=O)c4ccccc4S3(=O)=O)c3ccccc23)C1=O` (stereo unspecified), for which the cell count in [1] is 678. Besides, the inhibition was -11.7% (inactive) in [1], -109% (inactive) in test [2], 6.04% (inactive) in test [4] and 6.44% (inactive) in [9]. The compound also returned a nuclei count in test [2] of 158%. The z-score in [3] (setting [10]) was 1.84; in test [3] (setting [11]), -0.542; in test [3] (setting [12]), -1.28. Moreover, the fluorescence slope in [5] was -0.488 (inactive); in [7], 0.00494 (inactive). Further, the NADPH fluorescence slope in test [6] was -3.3e-05 (inactive). Further, in [8], the outcome was inactive.

With `CCCOC(=O)CSC1=C(C#N)C(c2ccc3c(c2)OCO3)CC(=O)N1` (stereo unspecified), the cell count in [1] came out at 674. Also, the inhibition in test [1] is -6.1% (inactive); in test [2], -91.1% (inactive); in test [4], -7.86% (inactive); in test [9], 6.85% (inactive). The compound further registered a nuclei count in [2] of 161%. Also, the figures for the z-score in test [3] (setting [10]), in test [3] (setting [11]) and in test [3] (setting [12]) were 0.796, -0.679 and -1.26, respectively. The fluorescence slope in [5] is -0.487 (inactive); in test [7], 0.00536 (inactive). Further, the NADPH fluorescence slope in [6] is -6.2e-05 (inactive). In test [8], the call was inactive.

Consider `CCOC(=O)c1c(C)oc2ccc(OCC(=O)C(C)(C)C)cc12`, for which, in test [1], the cell count was determined as 668. Besides, the inhibition was -6% (inactive) in test [1], -24.4% (inactive) in test [2], 20.2% (inactive) in [4] and -8.35% (inactive) in test [9]. In test [2], this compound gave a nuclei count of 124%. The z-score was 0.82 in test [3] (setting [10]), -1.27 in test [3] (setting [11]) and 0.55 in test [3] (setting [12]). Also, the fluorescence slope in [5] was -0.435 (inactive); in test [7], 0.00509 (inactive). The NADPH fluorescence slope in test [6] was -5.9e-05 (inactive). Besides, the outcome in test [8] was inactive.

Regarding `Cc1ccc(S(=O)(=O)c2cc3c(=O)n4cccc(C)c4nc3n(CC3CCCO3)c2=N)cc1` (stereo unspecified), the cell count in test [1] was 573. Also, the inhibition in test [1] is -12.2% (inactive); in [2], 34.6% (inactive); in test [4], -8.27% (inactive); in test [9], -6.46% (inactive). The compound further displayed a nuclei count in [2] of 107%. The results for the z-score in [3] (setting [10]), in [3] (setting [11]) and in test [3] (setting [12]) were 0.122, 0.519 and -1.24, respectively. Also, the fluorescence slope was -0.456 (inactive) in test [5] and 0.00435 (inactive) in [7]. For the same compound, the NADPH fluorescence slope in test [6] was -3.3e-05 (inactive). The compound was classed as inactive in test [8].
